The source made the active and inactive calls. The rule behind the calls is not given here.

Experiment [1] has as its system Plasmodium falciparum. Briefly: Antimalarial activity against chloroquine-sensitive Plasmodium falciparum 3D7 in human erythrocytes after 48 hrs by [3H]hypoxanthine uptake. It is filed as functional, organism-based. The procedure, abridged: (§1)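 P. falciparum grown in human erythrocytes in RPMI 1640 with 25 mM HEPES, 32 mM NaHCO3 and 10% human serum, gassed 3% O2/4% CO2/93% N2. Assay at 2% parasitemia, 0.5% hematocrit, drug stocks in DMSO diluted in medium, in triplicate. After 24 h at 37 °C, [3H]-hypoxanthine added and incubation continued 24 h. Scintillation counting; IC50 by probit interpolation of log dose-response, three independent experiments.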

In experiment [2] the test system is Plasmodium falciparum. Briefly: Antimalarial activity against chloroquine-sensitive Plasmodium falciparum HB3 in human erythrocytes after 48 hrs by [3H]hypoxanthine uptake. It is filed as functional, organism-based. The procedure, abridged:
as §1

Experiment [3] concerns Plasmodium falciparum. The experiment in a line: Antimalarial activity against chloroquine-resistant Plasmodium falciparum K1 in human erythrocytes after 48 hrs by [3H]hypoxanthine uptake. It is filed as functional, organism-based. In outline: as §1
Another experiment concerns Plasmodium berghei. The experiment in a line: Antimalarial activity as reduced parasitaemia against Plasmodium berghei ANKA infected CD1 mice (Mus musculus) after 4 days. It is filed as functional. As to conditions: 96 h. In outline:
(§2)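 Standard Peters 4-day test in female age-matched CD1 mice, randomised into groups of 5. Mice were infected iv on day 0 with 6.4 × 10^6 or 10.0 × 10^6 parasites (P. berghei or P. yoelii) from infected donors. Peripheral-blood parasitaemia was read by flow cytometry at day 4 and compared with vehicle-treated groups. Doses ranged up to 40 mg/kg.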

For experiment [4], the system named is Plasmodium yoelii. The experiment in a line: Antimalarial activity as reduced parasitaemia against Plasmodium yoelii 17X infected CD1 mice (Mus musculus) after 4 days. It is filed as functional. The following applies: 96 h.
Experiment [5] concerns Plasmodium yoelii. Briefly: Antimalarial activity as ED100 in peripheral blood against Plasmodium yoelii 17X infected CD1 mice (Mus musculus) after 4 days. The class given is functional.
The test system of experiment [6] is Heme. The experiment in a line: Binding affinity to heme in DMSO assessed as equilibrium constant by UV-visible spectrophotometry. Details: scale not given here. In outline:
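Haem titrations were run in buffered 40% DMSO so that haem stays monomeric and aggregation and μ-oxo dimer formation are minimised. Binding data were fitted mathematically to two alternative binding-process models to pick the best fit.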

In experiment [7] the test system is Plasmodium yoelii. Briefly: Antimalarial activity as reduced parasitaemia at day 4 against Plasmodium yoelii 17X infected CD1 mice (Mus musculus) at 40 mg/kg. The class given is functional, organism-based. Details: dose 40 mg/kg. The procedure, abridged: as §2
Experiment [8] deals with Heme. The experiment in a line: Binding affinity to heme in 12 mM SDS surfactant assessed as equilibrium constant by UV-visible spectrophotometry.

Regarding `CCN(CC)Cc1cc(Nc2ccnc3cc(Cl)ccc23)ccc1O.Cl`, the IC50 worked out at 11.2 nM in the experiment on Plasmodium falciparum [1], 9.6 nM with Plasmodium falciparum [2] and 15.5 nM in the experiment on Plasmodium falciparum [3]. Moreover, the ED50 with Plasmodium berghei was 2.1 mg/kg; with Plasmodium yoelii [4], 2.6 mg/kg. Further, the ED90 in the experiment with Plasmodium berghei turned out to be 3.2 mg/kg; in the experiment with Plasmodium yoelii [4], 3.7 mg/kg. In addition, the Activity was greater than 40 mg/kg in the experiment with Plasmodium yoelii [5] and 4.4 in the experiment on Heme [6].

In the case of `C=C[C@H]1CN2CC[C@H]1C[C@H]2[C@H](O)c1ccnc2ccc(OC)cc12`, the Activity in the experiment with Heme [6] turned out to be 4.4.

In the case of `CC(C)(C)NCc1cc(Nc2ccnc3cc(Cl)ccc23)ccc1F`, the result with Plasmodium yoelii [7] was inactive.

On to `OC(c1cc(C(F)(F)F)nc2c(C(F)(F)F)cccc12)C1CCCCN1` (stereo not drawn), for which the Activity with Heme [6] amounted to 3.84.

`c1ccncc1`: the Activity with Heme [8] amounted to 2.24.

The values are drawn from ChEMBL document CHEMBL1140918, “Candidate selection and preclinical evaluation of N-tert-butyl isoquine (GSK369796), an affordable and effective 4-aminoquinoline antimalarial for the 21st century” (J Med Chem, 2009).
